Published values collected from several papers.
Compare with care: the assays were run in different laboratories. pIC50, pKi: −log10 of the molar value.
Target: Carbonic anhydrase 2 (CA2, Homo sapiens, UniProt P00918)
Effect on: enzyme activity
Action: inhibitor

The pIC50 of `CN(C)CCC(c1ccccc1)c1ccccn1` (stereo not drawn) is reported as 4.65 (absorbance; pH 7.4).
The pKi of `NCCCC(=O)Nc1nnc(S(N)(=O)=O)s1` is reported as 7.18 (stopped-flow).
With `CC[C@H]1OC(=O)[C@H](C)[C@@H](O[C@H]2C[C@@](C)(OC)[C@@H](O)[C@H](C)O2)[C@H](C)[C@@H](O[C@@H]2O[C@H](C)C[C@H](N(C)C)[C@H]2O)[C@](C)(O)C[C@@H](C)CN(C)[C@H](C)[C@@H](O)[C@]1(C)O` the pIC50 was 4.89 (absorbance; pH 7.4).
`Cc1cccc(CC(=O)Nc2nnc(S(N)(=O)=O)s2)c1` has a pKi of 7.43 (stopped-flow).
The pIC50 of `OC1CCN(c2ccc(/C=N/NC(=S)NCc3ccc(Cl)cc3)cc2)CC1` is reported as 6.43 (absorbance).
`CC1CCCCC1CC(=O)Nc1nnc(S(N)(=O)=O)s1` (stereo not drawn) has a pKi of 7.53 (stopped-flow).
`Cc1cncc(CN2CCC(=C3c4ccc(Cl)cc4CCc4cccnc43)CC2)c1` gave a pIC50 of 4.84 (absorbance; pH 7.4).
`OC1CCN(c2ccc(/C=N/NC(=S)Nc3ccc(Br)cc3)cc2)CC1` gave a pIC50 of 6.48 (absorbance).
`O=c1[nH]c(=O)n([C@H]2C[C@H](O)[C@@H](CO)O2)cc1/C=C/Br` gave a pIC50 of 4.93 (absorbance; pH 7.4).
For `COc1ccc(NC(=S)N/N=C/c2ccc(N3CCC(O)CC3)cc2)cc1`, the pIC50 was 6.24 (absorbance).
For `NS(=O)(=O)c1nnc(NC(=O)CCCC2CCCCC2)s1`, the pKi was 8.06 (stopped-flow).
`OC1CCN(c2ccc(/C=N/NC(=S)Nc3ccccc3)cc2)CC1` has a pIC50 of 6.30 (absorbance).
For `O=C(O)c1ccc(Nc2nc(-c3cc4cc(Br)ccc4oc3=O)cs2)cc1`, the pIC50 was 5.89 (absorbance).
`CC(C)(C)CCC(=O)Nc1nnc(S(N)(=O)=O)s1` gave a pKi of 7.99 (stopped-flow).
For `CC(C)CNC(=S)N/N=C/c1ccc(N2CCC(O)CC2)cc1`, the pIC50 was 6.16 (absorbance).
